GALR2 agonist: agonists of human galanin receptor 2 (GALR2); O43603; GALR2-expressing cells, agonist activation read-out; activation, % (test concentration not listed); 140,000 tested, 0.48% active; in the data active = activation above about 5%, passing the limit was not always enough
S1P2 ag: activates the human S1P2 receptor | S1P2-expressing cell line, agonist reporter read-out | 97,000 tested, 0.46% active | activation, % at 4.5 µM; in the data active = activation above about 16%
Target sequence (O95136 whole entry, looked up): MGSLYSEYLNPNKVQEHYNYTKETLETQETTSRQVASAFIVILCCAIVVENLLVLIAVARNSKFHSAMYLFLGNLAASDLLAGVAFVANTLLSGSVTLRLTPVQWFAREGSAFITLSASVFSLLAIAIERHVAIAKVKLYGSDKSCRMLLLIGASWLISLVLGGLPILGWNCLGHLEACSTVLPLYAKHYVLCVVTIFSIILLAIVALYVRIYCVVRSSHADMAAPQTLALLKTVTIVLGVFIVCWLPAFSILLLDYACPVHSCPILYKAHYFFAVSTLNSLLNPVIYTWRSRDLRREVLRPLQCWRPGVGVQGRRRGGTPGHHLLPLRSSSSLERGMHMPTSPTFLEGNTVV
HIV Rev-RRE inh: HIV Rev-RRE protein-RNA interaction inhibition; Rev peptide-RRE RNA binding, FRET; inhibition, % at 8 µM; 97,000 tested, 0.79% active;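 active = inhibition above the screen-wide mean plus 3 SD, cut at about 35% in these data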
Target sequence (P05866 whole entry, looked up): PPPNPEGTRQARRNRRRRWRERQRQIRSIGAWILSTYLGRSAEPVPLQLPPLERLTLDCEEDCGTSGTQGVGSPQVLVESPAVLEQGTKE
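Material: labelled RRE RNA duplex and labelled Rev peptide / Buffer or medium: HEPES pH 7.5 salt buffer with EDTA / Compound dosing: single point, 8 µM final nominal compound concentration / Benchmarks: DMSO low control, neomycin B high control / Timing: 5 min preincubation and 15 min binding, 25 °C / Technique: FRET fluorescence readout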
EphB4 antag: blocks human EphB4 binding to ephrin-B2; EphB4 LBD / TNYL-RAW-Alexa532 peptide, fluorescence polarization; inhibition, % at 7 µM; 97,000 tested, 0.15% active; AID 720;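 active = inhibition above the screen-wide mean inhibition plus 3 SD, cut at about 15% in these data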
GALR2 blocker: antagonists of human galanin receptor 2 (GALR2); O43603; GALR2-expressing cells, antagonist mode; inhibition, % at 4 µM; 140,000 tested, 0.39% active; AID 828; in the data active = inhibition above about 27%;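 note: cells stimulated with galanin 1-16 at roughly its EC80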
S1P2 blocker: blocks the human S1P2 receptor | O95136 | inhibition, % at 5 µM | 97,000 tested, 0.21% active | cell-based S1P2 antagonist assay, inhibition at 5 uM; in the data active = inhibition above about 45%;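 note: CRE beta-lactamase reporter cells expressing human S1P2 stimulated with S1P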
GALR2 agon conf: confirmation of human galanin receptor 2 (GALR2) agonists; shares compounds with GALR2 agonist; GALR2-expressing cells, agonist activation; activation, % at 5.6 µM; 460 tested, 10% active; AID 864; in the data active = activation above about 8.4%
BLA act counter: counter-screen for GALR2 agonists: beta-lactamase reporter activators. AID 865. CHO NFAT-bla reporter, beta-lactamase FRET activation. 460 tested, 10% active. activation, % at 5.6 µM. shares compounds with GALR2 agonist;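 active = activation above the screen-wide mean activation plus 3 SD, cut at about 8% in these data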
Large screens that a line does not name were inactive (follow-up assays come after a bar, where shown); [ ] = dose if it differs, or a comment. An excerpt weighted towards active compounds, which were near 1.7% of everything screened.

Cc1ccc(/C=C/C(=O)O)cc1S(=O)(=O)N(CCO)CCO	none (no result: S1P2 ag, HIV Rev-RRE inh, EphB4 antag, S1P2 blocker)
CC(=O)N1N=C(c2ccc(C)cc2)OC1c1ccc(C)cc1 (stereo not drawn)	GALR2 agonist 77 | GALR2 agon conf inactive | BLA act counter inactive
CCCc1nnc(NC(=O)CCCC(=O)O)s1	none
O=C(CSc1ncnc2c1oc1ccccc12)NCc1ccco1	none
CCCN1CC=C2C(C#N)=C(N)C(C#N)(C#N)C(c3cccc(OC)c3OC)C2C1 (stereo not drawn)	none (no result: S1P2 ag, HIV Rev-RRE inh, EphB4 antag, S1P2 blocker)
CCOC(=O)c1ccc(NC(=O)c2ccccc2[N+](=O)[O-])cc1	none (no result: S1P2 ag, HIV Rev-RRE inh, EphB4 antag, S1P2 blocker)
c1coc(CNCc2cccs2)c1	none
CCc1ccc(NC(=O)CSc2nnc(CC)c(CC)n2)cc1	GALR2 agonist 22 | GALR2 agon conf inactive | BLA act counter inactive
COc1ccc(Cn2c(SCc3ccccc3C)nc3cc(OC)c(OC)cc3c2=N)cc1	GALR2 agonist 9.1 | GALR2 agon conf 8.8 | BLA act counter inactive
Cc1cccc(C(=O)NC2CCN(C(=O)N3CCOCC3)CC2)c1	none
CCn1c(=O)cc(OCC(=O)Nc2cccc(C)n2)c2ccccc21	GALR2 agonist 120 | GALR2 agon conf inactive | BLA act counter inactive
CCCCCCc1cc2cc(C(N)=O)c(=N)oc2cc1O	GALR2 agonist 105, S1P2 ag 39, HIV Rev-RRE inh 87[fluorescence artefact?] | GALR2 agon conf inactive | BLA act counter 23
O=C1CN(c2nc(-c3ccccc3)c3cc(Cl)ccc3n2)c2ccccc2N1	none (no result: S1P2 ag, HIV Rev-RRE inh, EphB4 antag, S1P2 blocker)
O=C(Cn1cnc2c(cnn2-c2ccc(F)cc2)c1=O)N1CCN(c2ccccc2F)CC1	none
CCOC(=O)CN1C=C(c2ccc3ccccc3n2)C(C[N+](=O)[O-])c2ccccc21 (stereo not drawn)	HIV Rev-RRE inh 94[fluorescence artefact?]
C=CCN1C(=O)C(CC(=O)Nc2ccc(OC)cc2)N(Cc2ccco2)C1=S (stereo not drawn)	GALR2 agonist 16 | GALR2 agon conf inactive | BLA act counter inactive
CC(=O)N1CC=C2C(C#N)=C(N)C(C#N)(C#N)[C@H](c3ccoc3)[C@H]2C1	none
COc1ccc(C2C(C(=O)c3cccs3)=C(O)C(=O)N2c2nnc(C)s2)cc1OC (stereo not drawn)	HIV Rev-RRE inh 107[fluorescence artefact?]
CC(C)(C)c1ccc(OCCC(=O)NC2=NCCS2)cc1	none
COc1ccc(-n2nc(C(=O)Nc3ccc4c(c3)OCO4)c3ccccc3c2=O)c(OC)c1	none (no result: S1P2 ag, HIV Rev-RRE inh, EphB4 antag, S1P2 blocker)
Cc1nc2nc[nH]n2c(=O)c1CCC(C)C	none
COc1ccc(OC)c(C2C3CN(C(C)C)CC=C3C(C#N)=C(N)C2(C#N)C#N)c1 (stereo not drawn)	HIV Rev-RRE inh 82
Cn1cc([N+](=O)[O-])c(C(=O)NCc2cc3cc(Cl)ccc3[nH]2)n1	none (no result: S1P2 ag, HIV Rev-RRE inh, EphB4 antag, S1P2 blocker)
CC(CCc1ccccc1)NC(=O)C(Cc1ccccc1)NS(=O)(=O)c1cccs1 (stereo not drawn)	none
CCc1cc2c(C)cc(=O)oc2cc1OC(=O)C1CCCN1C(=O)OC(C)(C)C (stereo not drawn)	none
Cc1cc(C)n2cc(CSc3nc4cc(Cl)ccc4o3)nc2n1	S1P2 ag 17
CN1CCN(c2nc(-c3ccccc3)c3cc(Cl)ccc3n2)CC1	GALR2 agonist 18, S1P2 ag 25
COC(=O)c1ccc(C(=O)OC)c(NC(=O)CSCc2ccc(Br)cc2)c1	none
Cc1sc2nc(CSc3nnc(Cc4cccs4)n3C3CCCCC3)[nH]c(=O)c2c1C	HIV Rev-RRE inh 56
Cc1ccccc1Nc1nc(-c2sc(NC(=O)c3ccccc3)nc2C)cs1	GALR2 agonist 19 | GALR2 agon conf inactive | BLA act counter inactive
N#CC1=C(N)C(C#N)(C#N)[C@H](c2ccoc2)[C@H]2CN(Cc3ccccc3)CC=C12	HIV Rev-RRE inh 100[fluorescence artefact?]
COc1ccc(Nc2cc(C(=O)NCc3ccco3)c3ccccc3n2)cc1	GALR2 agonist 9.7 (no result: S1P2 ag, HIV Rev-RRE inh, EphB4 antag, S1P2 blocker) | GALR2 agon conf inactive | BLA act counter inactive
